In ChEMBL document CHEMBL3112573, “Design, synthesis and evaluation of acridine and fused-quinoline derivatives as potential anti-tuberculosis agents” (Eur J Med Chem, 2014):
≈ marks a conversion by molar mass, not a printed value. Calls of active or inactive are those of the source. The rule behind the calls is not given here.

Assays:
[1] = test system: Mycobacterium tuberculosis; test: Antimicrobial activity against Mycobacterium tuberculosis H37Rv after 7 days by BacTiter-Glo assay; assay type: functional, organism-based; conditions: 168 h
Outline: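 H37Rv in 384-well format, 10-point dose response, compounds serially diluted 1:2 from 100 thru 0.195 (top of range); DMSO carrier as 100% growth control, high amikacin as background, lower amikacin (MIC-approximating) control. After 7 days, equilibrated to room temperature, BacTiter-Glo added, 20 min at room temperature, luminescence (ATP) read.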

[2] = Cytotoxicity against mouse J774 cells assessed as cell viability at MIC relative to control; assay type: cell-based; conditions: read-out: Activity
Outline: (§1)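 Uninfected J774 macrophages run in parallel to the infection assay (RPMI 1640, 1% FBS, 37 °C, 5% CO2), exposed to the same three concentrations (mid bracketing primary-screen MIC, ten-fold below and above); MTT proliferation read-out reported as percent viability.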

[3] = Cytotoxicity against mouse J774 cells assessed as cell viability at 10-fold above MIC relative to control; assay type: cell-based; conditions: read-out: Activity; outline: as §1
[4] = test system: Mycobacterium tuberculosis; test: Bactericidal activity against Mycobacterium tuberculosis H37Rv SRI 1345 after 18 to 24 hrs; assay type: functional; conditions: for MBC: Mycobacterium tuberculosis, H37Rv SRI 1345, read-out: MBC99.9
Outline: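 Following MIC testing, diluted aliquots from wells lacking macroscopic growth plated on Middlebrook 7H10 agar, 16–21 days at 37 °C, colonies counted. MBC = lowest concentration giving 99.9% kill over the MIC period (18–24 h); >40 colonies taken as rejection value; uncountable plates reported TNTC.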

[5] = test system: Mycobacterium tuberculosis; test: Antimicrobial activity against Mycobacterium tuberculosis H37Rv SRI 1345 infected in mouse J774 cells assessed as intracellular growth inhibition at MIC after 7 days relative to control; assay type: functional
Outline: (§2)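 Murine J774 cells in RPMI 1640 + L-glutamine/FBS, 37 °C, 5% CO2; seeded 2.0 × 10^5 per well in 10% FBS, overnight, then 1% FBS to halt division. After 24 h infected with H37Rv at MOI 5 for 4 h, washed; drug at three concentrations (mid bracketing primary-screen MIC, ten-fold below and above) for 7 days. SDS lysis, DNase, plating on 7H10 for CFU; log reduction day 0 to day 7; duplicates, rifampin control.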

[6] = Cytotoxicity against mouse J774 cells assessed as cell viability at 10-fold below MIC relative to control; assay type: cell-based; conditions: read-out: Activity; outline: as §1
[7] = test system: Mycobacterium tuberculosis; test: Antimicrobial activity against Mycobacterium tuberculosis H37Rv SRI 1345 infected in mouse J774 cells assessed as intracellular growth inhibition at 10-fold above MIC after 7 days relative to control; assay type: functional; outline: as §2
[8] = test system: Mycobacterium tuberculosis; test: Antimicrobial activity against Mycobacterium tuberculosis H37Rv SRI 1345 assessed as growth inhibition after 7 days by broth microdilution assay; assay type: functional; conditions: H37Rv SRI 1345, 168 h
Outline: (§3)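 Broth microdilution per CLSI in Middlebrook 7H9 + OADC; ten two-fold dilutions; inoculum targeted 1.0 × 10^6 CFU/mL M. tuberculosis; 37 °C, ~90% humidity, 7 days. Wells scored visually for turbidity, partial or complete clearing; MIC = lowest concentration visually inhibiting growth; percent inhibition at the MIC also recorded. Duplicates; rifampin or isoniazid positive control, medium-only and organism-only controls.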

[9] = test system: Mycobacterium tuberculosis; test: Antimicrobial activity against Mycobacterium tuberculosis H37Rv SRI 1345 assessed as growth inhibition at MIC after 7 days by broth microdilution assay relative to control; assay type: functional; outline: as §3
[10] = test system: Mycobacterium tuberculosis; test: Antimicrobial activity against Mycobacterium tuberculosis H37Rv SRI 1345 infected in mouse J774 cells assessed as intracellular growth inhibition at 10-fold below MIC after 7 days relative to control; assay type: functional; outline: as §2
[11] = test system: Mycobacterium tuberculosis; test: Antimicrobial activity against Mycobacterium tuberculosis H37Rv SRI 1345 incubated for 7 days under anaerobic condition followed by exposure to gaseous condition measured after 7 days by low-oxygen recovery assay; assay type: functional, organism-based
Outline: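 Microplates set up as for MIC testing, then held anaerobically (automated jar gassing) 7 days at 37 °C, moved to ambient air with 5% CO2 for 7 days; wells scored visually for turbidity/clearing. Result = lowest concentration visually inhibiting growth. Duplicates with sterility, growth and rifampin or isoniazid controls.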

[12] = test system: Mycobacterium tuberculosis; test: Antimicrobial activity against Mycobacterium tuberculosis H37Rv SRI 1345 incubated for 7 days under aerobic condition by low-oxygen recovery assay; assay type: functional, organism-based

CC[C@@H](CO)NCCN[C@@H](CC)CO [ETHAMBUTOL]
IC50 [1]: < 1.56 µM | IC90 [1]: 32.8 µM

O=C1c2ccccc2-c2nc3ccc(Cl)cc3c(-c3ccccc3)c21
IC50 [1]: > 100 µM | IC90 [1]: > 100 µM

Clc1ccc2nc3c(c(-c4ccccc4)c2c1)CCCC3
IC50 [1]: > 100 µM | IC90 [1]: > 100 µM

NCC[C@H](O)C(=O)N[C@@H]1C[C@H](N)[C@@H](O[C@H]2O[C@H](CN)[C@@H](O)[C@H](O)[C@H]2O)[C@H](O)[C@H]1O[C@H]1O[C@H](CO)[C@@H](O)[C@H](N)[C@H]1O [AMIKACIN]
IC50 [1]: 0.07 µM | IC90 [1]: 0.08 µM

CO[C@H]1/C=C/O[C@@]2(C)Oc3c(C)c(O)c4c(O)c(c(/C=N/N5CCN(C)CC5)c(O)c4c3C2=O)NC(=O)/C(C)=C\C=C\[C@H](C)[C@H](O)[C@@H](C)[C@@H](O)[C@@H](C)[C@H](OC(C)=O)[C@@H]1C [RIFAMPIN]
viability [2]: 86% | viability [3]: 78% | CFU [4]: 39 | MBC [4]: 1.56 µg/mL (≈ 1.9 µM) | fold change (FC) [5]: 1.83 | viability [6]: 82% | fold change (FC) [7]: 1.85 | MIC [8]: 0.049 µg/mL (≈ 0.0595 µM) | IC50 [1]: 0.02 µM | IC90 [1]: 0.02 µM | growth inhibition (GI) [9]: 65% | fold change (FC) [10]: 0.46

NNC(=O)c1ccncc1 [ISONIAZID]
IC50 [1]: 0.18 µM | IC90 [1]: 0.29 µM

N[C@@H]1CONC1=O [CYCLOSERINE]
IC50 [1]: 12.5 µM | IC90 [1]: 13.5 µM

CC1(C)CC(=O)c2c(nc3ccc(Cl)cc3c2-c2ccccc2)C1
IC50 [1]: > 100 µM | IC90 [1]: > 100 µM

Clc1ccc2nc3c(c(-c4ccccc4)c2c1)CCC3
viability [2]: 79% | viability [3]: < 10% | CFU [4]: 0 | MBC [4]: 50 µg/mL (≈ 179 µM) | fold change (FC) [5]: 1.82 | viability [6]: 86% | fold change (FC) [7]: 3.12 | MIC [8]: 12.5 µg/mL (≈ 44.7 µM) | Activity [11]: Active | IC50 [1]: 73.4 µM | IC90 [1]: > 100 µM | growth inhibition (GI) [9]: 88% | fold change (FC) [10]: 1 | Activity [12]: Active

O=[N+]([O-])c1ccc2nc3c(c(-c4ccccc4)c2c1)CCCCC3
viability [2]: 79% | viability [3]: < 10% | fold change (FC) [5]: 1.19 | viability [6]: 82% | fold change (FC) [7]: 1.41 | MIC [8]: 75 µg/mL (≈ 236 µM) | Activity [11]: Active | IC50 [1]: 61.9 µM | IC90 [1]: 95.4 µM | growth inhibition (GI) [9]: 76% | fold change (FC) [10]: 1.24 | Activity [12]: Active

O=[N+]([O-])c1ccc2nc3c(c(-c4ccccc4)c2c1)CCCC3
viability [2]: 63% | viability [3]: 25% | fold change (FC) [5]: 1.25 | viability [6]: 67% | fold change (FC) [7]: 1.72 | MIC [8]: 12.5 µg/mL (≈ 41.1 µM) | Activity [11]: Active | IC50 [1]: 44.4 µM | IC90 [1]: > 100 µM | growth inhibition (GI) [9]: 52% | fold change (FC) [10]: 1.8 | Activity [12]: Active

O=C1c2ccccc2-c2nc3ccc([N+](=O)[O-])cc3c(-c3ccccc3)c21
IC50 [1]: > 100 µM | IC90 [1]: > 100 µM

CC1(C)CC(=O)c2c(nc3ccc([N+](=O)[O-])cc3c2-c2ccccc2)C1
IC50 [1]: > 100 µM | IC90 [1]: > 100 µM

Clc1ccc2nc3c(c(-c4ccccc4)c2c1)-c1ccccc1C3
IC50 [1]: > 100 µM | IC90 [1]: > 100 µM

CCc1nc(N)nc(N)c1-c1ccc(Cl)cc1 [PYRIMETHAMINE]
IC50 [1]: 5 µM | IC90 [1]: 5 µM

Clc1ccc2nc3c(c(-c4ccccc4)c2c1)CCCCC3
IC50 [1]: > 100 µM | IC90 [1]: > 100 µM

O=[N+]([O-])c1ccc2nc3c(c(-c4ccccc4)c2c1)Cc1ccccc1-3
IC50 [1]: > 100 µM | IC90 [1]: > 100 µM

Clc1ccc2nc3c(c(-c4ccccc4)c2c1)Cc1ccccc1-3
IC50 [1]: > 100 µM | IC90 [1]: > 100 µM
